The subject of series [1] is Hepatocyte. Kind of series: Cytotoxicity against rat hepatocyte cells after 48 hrs by MTT assay. In kind it is cell-based. Put shortly: (§1)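 Cells seeded in 24-well plates at 1 × 10⁵ cells/well, allowed 12 h, then exposed to test chemical or vehicle for 48 h, in triplicate. Medium replaced with MTT in PBS (pH 7.4) for 4 h at 37 °C; formazan dissolved in DMSO and read at 540 nm. Viability = (test − background)/(control − background) × 100.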
(Tetrazolium assays rely on reduction of a dye to a coloured formazan, in cell work by metabolically active cells.)

Series [2] deals with SK-HEP1. In words: Cytotoxicity against human SKHEP1 cells after 48 hrs by MTT assay. In kind it is functional, cell-based. The note with it: SK-HEP1, 48 h. Put shortly: as §1
Series [3] has as its system HepG2. Kind of series: Cytotoxicity against human HepG2 cells after 48 hrs by MTT assay. Format: functional, cell-based. The note with it: HepG2, 48 h. Put shortly:
as §1

The test system of series [4] is Hepatocyte. Kind of series: Cytotoxicity against rat hepatocyte cells at 50 uM after 48 hrs by MTT assay. In kind it is cell-based. The note with it: hepatocytes. In a few lines: as §1
In series [5] the test system is HepG2. In words: Cytotoxicity against human HepG2 cells at 50 uM after 48 hrs by MTT assay. In kind it is functional, cell-based. In a few lines:
as §1

Series [6] is described as follows: Cytotoxicity against rat hepatocyte cells assessed as survival at 200 uM after 48 hrs by MTT assay. The note with it: rat hepatocytes, read-out: Activity. In kind it is cell-based. In a few lines: as §1
The test system of series [7] is SK-HEP1. In words: Cytotoxicity against human SKHEP1 cells at 50 uM after 48 hrs by MTT assay. Format: functional, cell-based. Put shortly: as §1

The source made the active and inactive calls. No cut-off for these calls is given here.

Usually IC50 stands for the concentration that inhibits the measured activity by half. Read a low IC50 as greater potency in that assay.

Turning to `O=C1c2ccccc2C(=O)N1c1nccs1`, the 50% inhibitory concentration (IC50) with Hepatocyte [1], in the series with SK-HEP1 [2] and in the series on HepG2 [3] was over 200 µM each time.

Consider `O=C1C2C(C(=O)N1c1nc3ccccc3s1)[C@H]1C=C[C@@H]2CC1` (stereo partly drawn), for which the IC50 in the series on Hepatocyte [1], in the series with SK-HEP1 [2] and with HepG2 [3] was over 200 µM in each case.

Turning to `Cc1ccc2c(c1)C(=O)N(c1nc3ccccc3s1)C2=O`, the IC50 in the series with Hepatocyte [1], in the series with SK-HEP1 [2] and with HepG2 [3] was over 200 µM each time.

Turning to `Cc1cnc(N2C(=O)c3ccccc3C2=O)s1`, the IC50 with Hepatocyte [1], with SK-HEP1 [2] and with HepG2 [3] was over 200 µM each time.

On to `Cc1cnc(/N=C2\OC(=O)C3C2[C@@H]2C=C[C@H]3CC2)s1` (stereo partly drawn), for which the IC50 with Hepatocyte [1] was over 200 µM; in the series on SK-HEP1 [2] it was over 200 µM; in the series on HepG2 [3], 92 µM. For the same compound, the Activity result in the series with Hepatocyte [4] is “Non-toxic”. Moreover, the outcome in the series with HepG2 [5] and in the series with SK-HEP1 [7] was Active. The viability at 48 h, 200 µM in series [6] was 80%.

On to `Cc1cnc(N2C(=O)C3C(C2=O)[C@H]2C=C[C@@H]3CC2)s1` (stereo partly drawn), for which the IC50 with Hepatocyte [1], in the series with SK-HEP1 [2] and in the series on HepG2 [3] was over 200 µM in each case.

In the case of `C[C@@]12C(=O)OC(=O)[C@]1(C)[C@H]1CC[C@@H]2O1` [CANTHARIDIN], the IC50 in the series on Hepatocyte [1] was found to be 21 µM; with SK-HEP1 [2] it was 34 µM; in the series with HepG2 [3], 11 µM.

`O=C1OC(=O)[C@H]2[C@@H]1[C@H]1C=C[C@@H]2C1`: the values for the IC50 in the series on Hepatocyte [1], in the series with SK-HEP1 [2] and with HepG2 [3] were over 200 µM, 151 µM and 62 µM, respectively. Moreover, the Activity result with Hepatocyte [4] is on record as “Non-toxic”. The result in the series with HepG2 [5] and in the series with SK-HEP1 [7] was Active. The viability at 48 h, 200 µM in series [6] came out at 80%.

Turning to `O=C1C2C(C(=O)N1c1nccs1)[C@H]1C=C[C@@H]2CC1` (stereo partly drawn), the IC50 in the series on Hepatocyte [1], in the series with SK-HEP1 [2] and in the series with HepG2 [3] was over 200 µM in each case.

With `O=C1OC(=O)c2cc(Oc3ccc4c(c3)C(=O)OC4=O)ccc21`, the 50% inhibitory concentration (IC50) is over 200 µM in the series with Hepatocyte [1], 199 µM in the series on SK-HEP1 [2] and 121 µM in the series on HepG2 [3]. In addition, the Activity entry in the series on Hepatocyte [4] is “Non-toxic”. Also, the result in the series on HepG2 [5] and in the series on SK-HEP1 [7] was Active. Besides, the viability at 48 h, 200 µM in series [6] was 80%.

In the case of `O=C1OC(=O)C2C3CCC(O3)C12` (stereo not drawn) [DEMETHYL-CANTHARIDIN], the IC50 in the series with Hepatocyte [1] turned out to be 75 µM; with SK-HEP1 [2] it was 126 µM; in the series with HepG2 [3], 74 µM.

As for `Cc1ccc2c(c1)C(=O)N(c1nccs1)C2=O`, the IC50 in the series with Hepatocyte [1], in the series with SK-HEP1 [2] and in the series with HepG2 [3] was over 200 µM each time.
